Most compounds without a hit are left out; they make up all but 1.7% or so of the library.
STEP inh = inhibitors of human striatal-enriched phosphatase STEP | inhibition, % at 20 µM | hit rate 0.25% among 360,000 | recombinant STEP, OMFP fluorogenic substrate, fluorescence | AID 588621;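 active means inhibition at 20 µM, scaled per plate between control wells, above about 37%, limit read from the data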;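 further: 0% = DMSO with enzyme and substrate and 100% = substrate only without enzyme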
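System: isolated STEP enzyme; schedule: 20 min enzyme reaction at room temperature, protected from light; medium: Bis-Tris buffer pH 6.0, 2.5 mM DTT, 0.005% Tween 20; signal: fluorescence, 480/540 nm; dosing: single compound dose of 20 µM, 1% DMSO final; also added: OMFP substrate, 25 µM final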
Casp6 inh = inhibitors of human caspase-6; P55212; purified caspase-6, Z-VEID-R110 cleavage fluorescence; inhibition, % at 12.5 µM; hit rate 0.53% among 350,000; AID 686996;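 active means mean inhibition across replicates at least about 35%, with every replicate also reaching that limit, limit read from the data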;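 further: 0% = median of neutral control wells and 100% = no fluorescence left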
Target sequence (P55212 24-179 limits assumed): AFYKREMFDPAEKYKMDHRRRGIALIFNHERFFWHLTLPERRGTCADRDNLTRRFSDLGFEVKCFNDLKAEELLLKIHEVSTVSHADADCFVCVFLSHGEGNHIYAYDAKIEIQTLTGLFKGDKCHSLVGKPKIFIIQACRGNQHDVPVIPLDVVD
Target sequence (P55212 194-293 limits assumed): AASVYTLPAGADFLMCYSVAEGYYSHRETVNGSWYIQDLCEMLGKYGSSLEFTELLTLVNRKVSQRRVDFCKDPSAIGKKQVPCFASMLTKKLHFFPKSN
LMPTP block = blocks human LMPTP phosphatase. P24666. recombinant LMPTP-A, OMFP fluorogenic substrate, fluorescence intensity. inhibition, % at 20 µM. hit rate 0.22% among 360,000. AID 651560;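 active means compounds that cut the enzyme signal by at least half of the control window in the single-dose screen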;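 further: plate controls were DMSO wells with enzyme plus substrate for no effect and substrate without enzyme for full effect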
Target sequence (P24666 whole entry, looked up): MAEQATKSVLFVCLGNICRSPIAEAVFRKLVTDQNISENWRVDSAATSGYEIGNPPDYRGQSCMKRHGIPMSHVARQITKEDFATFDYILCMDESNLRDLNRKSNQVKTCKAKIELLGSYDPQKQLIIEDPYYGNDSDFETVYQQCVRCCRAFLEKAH
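Test system – LMPTP-A phosphatase enzyme · Quantity – 0.625 nM LMPTP-A final · Reagent – OMFP substrate, 400 µM final · Dosing – one test concentration per compound, 20 µM, with 3% DMSO overall · Timing – 50 min enzyme reaction at room temperature, protected from light · Detection – fluorescence intensity · Controls – substrate-only low control, DMSO enzyme-plus-substrate high control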
DNMT1 inh = inhibitors of human DNMT1; AID 588458; DNMT1 molecular beacon, Hinp1I cleavage, fluorescence; inhibition (reported as % activation of signal), % at 10 µM; P26358; hit rate 0.83% among 360,000; in the data active means inhibition above about 50%
SUMO1 PPI mod = SUMO1-SIM interaction modulation. P63165. SUMO1 binding to a labelled peptide, TR-FRET, 1 h. inhibition, % at 20 µM. hit rate 0.33% among 360,000. AID 602429; in the data active means inhibition above about 37%
Scp-1 inhibitor = inhibitors of human Scp-1 phosphatase; Recombinant Scp1, phosphopeptide, malachite green phosphate absorbance; hit rate 0.88% among 340,000; Q9GZU7; AID 493091; inhibition, % at 20 µM;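 active means inhibition above about 50% at 20 µM, limit read from the data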;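 further: plate controls were DMSO wells with enzyme for no effect and wells lacking enzyme for full effect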
Target sequence (Q9GZU7 76-261 limits assumed): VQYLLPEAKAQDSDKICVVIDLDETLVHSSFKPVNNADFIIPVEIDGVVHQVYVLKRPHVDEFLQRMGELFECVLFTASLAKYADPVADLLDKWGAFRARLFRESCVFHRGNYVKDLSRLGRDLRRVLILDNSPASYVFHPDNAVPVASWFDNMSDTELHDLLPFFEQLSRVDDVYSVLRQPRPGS
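System: SCP-1 catalytic domain; Reagent: Phospho 17-mer peptide substrate; Doses: one concentration, 20 µM, with 1.0% DMSO; Incubation: 45 min room-temperature reaction, 5 min colour, 30 min stabiliser; Signal: Phosphate-binding colour reagent, absorbance read at 630 nm.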
DNMT1 interf DR = shows spectral interference in the DNMT1 beacon assay. shares compounds with DNMT1 inh. molecular beacon fluorescence, spectral interference counter-screen. IC50, µM. 200 tested, under 10 active. AID 602382; call rule not given here
DNMT1 confirm = confirmation of human DNMT1 inhibitors; shares compounds with DNMT1 inh; DNMT1 molecular beacon HinP1I cleavage, fluorescence; inhibition, % at 10 µM; hit rate 8% among 2,300; AID 602385;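 active means average inhibition of at least 30% in the single-concentration confirmation test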
Beacon interf = shows spectral interference in the DNMT1 beacon assay; shares compounds with DNMT1 inh; DNMT1 molecular beacon spectral interference counterscreen, fluorescence 485/520; hit rate 1% among 2,300; activation (fluorescence interference), % at 10 µM;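 active means activation of at least 30% at 10 µM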;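 further: DNMT1 catalytic domain with a HinP1I cleavage step and a FAM/dabcyl DNA beacon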
* hit, by the source's call; / = not tested or not shown.

SMILES	STEP inh	Casp6 inh	LMPTP block	DNMT1 inh	SUMO1 PPI mod	Scp-1 inhibitor	DNMT1 confirm	Beacon interf	others
COc1ccccc1/C=C1\SC(=S)N(Nc2nc(C)cc(C)n2)C1=O	1	/	2	2	-3	0	/	/
C=CCC[C@H](Cc1ccc(F)cc1)C(=O)OC[C@H](Cc1c[nH]c2ccccc12)NC(=O)[C@@H](CC=C)CC(=O)N[C@@H](CO)Cc1ccccc1	-2	-6	1	69*	4	-11	0	-5
Cc1nn(CCO)c2nc(-c3cccs3)cc(C(F)(F)F)c12	-1	4	0	60*	-10	2	3	5
CS(=O)(=O)N1N=C(c2ccco2)CC1c1ccccc1 (stereo not given)	-4	2	-2	-11	-2	-12	/	/
N=C1C(c2nc(-c3ccc(Br)cc3)cs2)=C(O)CN1NC(=O)c1ccc([N+](=O)[O-])cc1	5	1	25	56*	-4	-3	4	-3
O=C(Oc1ccc2c(c1)OCO2)c1cc2c(s1)CCC2	7	/	52*	100*	1	65*	17	-1
CC(=O)N=C1C=CC(=CN(O)C(C)(C)Cc2ccccc2)C=C1	-1	-7	-2	3	-6	1	/	/
O=C(/C=C/c1ccco1)NC(=S)Nc1ccc(O)c(-c2nc3ccccc3s2)c1	5	/	5	67*	9	-5	2	0
CC1CCCCN1CCNC(=O)c1ccc2c(c1)N(Cc1cccc(Cl)c1)C(=O)c1ccccc1S2(=O)=O (stereo not given)	3	-2	2	86*	-5	/	2	3
COc1ccccc1CCc1nnc(N)s1	3	-2	-2	81*	5	1	1	2
CCN(CC)S(=O)(=O)c1cc(NS(=O)(=O)c2ccccc2)ccc1C	0	/	2	75*	1	-2	4	4
O=[N+]([O-])c1ccc(-c2nn(-c3ccccc3)cc2/C=N/n2c(-c3ccncc3)n[nH]c2=S)cc1	8	-3	2	57*	23	4	2	1
Cc1ccc(-c2nn(-c3ccccc3)cc2C=C2SC(=S)N(CCS(=O)(=O)O)C2=O)cc1	5	78*	82*	76*	72*	/	107*	-14	DNMT1 interf DR=>99
CCOC(=O)CN1C(=O)S/C(=C\c2ccc(-c3cccc(C(=O)O)c3C)o2)C1=O	3	15	2	-1	-23	-3	/	/
Cc1cc(NC(=O)c2oc3ccccc3c2C)ccc1-n1cnnn1	1	1	1	-1	-1	7	/	/
Cc1ccc(NC(=O)COc2ccc(/C=C3/SC(=Nc4ccccc4)N(Cc4cccnc4)C3=O)cc2)cc1	0	/	-1	61*	-3	7	-1	-8
Cc1ccccc1Cn1ccc(NC(=O)c2cc3ncc(Br)cn3n2)n1	-3	2	-1	0	-5	-6	/	/
O=c1cc(-c2ccccc2Cl)oc2ccc([N+](=O)[O-])c(O)c12	2	-2	13	6	-2	4	/	/
O=C(N[C@H]1CC[C@H](CC(=O)N2CCC(Cc3ccccc3)CC2)O[C@@H]1CO)c1cnccn1	/	-1	/	/	/	/	/	/
Cc1ccc(NC(=O)CSc2nnc(-c3ccco3)c(-c3ccco3)n2)cc1	6	/	8	92*	19	57*	7	7
CC(=O)N1CCc2c(sc(NC(=O)C3CCCN3S(=O)(=O)c3cccs3)c2C#N)C1 (stereo not given)	-3	5	-1	-3	-9	-2	/	/
COc1ccc(NC(=O)c2cc(-c3ccco3)nc3ccccc23)cc1S(=O)(=O)N1CCOCC1	3	17	21	64*	0	85*	21	0
NS(=O)(=O)c1ccc(CCNC(=O)CCc2ccccc2)cc1	2	-2	-2	-1	3	-7	/	/
O=C(Nc1ccc2ccccc2c1)c1ccc(Cl)cc1Cl	1	-1	3	-1	-5	-17	/	/
CCCC(=O)N1CCN(Cc2ccc3c(c2)OCO3)CC1	-5	/	-2	6	1	7	/	/
SMILES	STEP inh	Casp6 inh	LMPTP block	DNMT1 inh	SUMO1 PPI mod	Scp-1 inhibitor	DNMT1 confirm	Beacon interf	others
COc1cccc(C2NC(=S)NC3=C2CCc2ccccc23)c1 (stereo not given)	-2	6	-2	1	-4	-6	/	/
Cc1cccc(OCCOCCN2CCNCC2)c1C	-2	/	-3	17	-2	0	/	/
O=C(C1COc2ccccc2O1)N1CCc2ccccc21 (stereo not given)	6	/	2	58*	8	74*	11	2
Cc1ccc(C(=O)NC2CCCN(c3ccc(C(F)(F)F)cn3)C2)cn1 (stereo not given)	-2	-3	0	2	0	-10	/	/
CCOn1c(=O)c(-c2ccccc2)[n+]([O-])c2ccccc21	-2	1	-1	0	-29	-13	/	/
NC(=S)NN=Cc1ccc(-c2ccc(S(=O)(=O)Nc3ncccn3)cc2)o1	3	38*	13	89*	33	3	12	-3
CC(=O)NS(=O)(=O)c1ccc(NC(=O)/C=C/c2ccco2)cc1	-1	28	0	-1	2	0	/	/
C[C@H](CO)N1C[C@H](C)[C@@H](CN(C)Cc2ccc(Cl)c(Cl)c2)Oc2ccc(NC(=O)CCN3CCOCC3)cc2C1=O	/	-2	/	/	/	/	/	/
CCOc1cc(/C=C2\C(=O)N(c3nc(-c4ccc(Br)cc4)cs3)N=C2c2ccccc2)ccc1O	4	/	10	96*	21	-16	93*	-5	DNMT1 interf DR=>99
COC(=O)C1CCN(C(=O)c2cc(-c3ccco3)nc3ccccc23)CC1	6	58*	47	86*	12	70*	50*	3	DNMT1 interf DR=>99
COc1ccccc1-n1c(SCC(=O)NCc2ccc3c(c2)OCO3)nc2cc([N+](=O)[O-])ccc21	1	1	4	90*	-3	-1	8	7
O=c1[nH]c(=O)c2nc3c4ccccc4c4ccccc4c3nc2[nH]1	0	0	13	79*	84*	26	4	-1
O=C(COc1ccc2c3c(c(=O)oc2c1)CCCC3)NCc1ccncc1	0	4	-1	4	-5	-5	/	/

Compound activity from PubChem.
